Screening data deposited in PubChem by several laboratories.
An excerpt weighted towards active compounds, which were near 2.3% of everything screened.
pCIP destab: compounds decreasing mouse p/CIP protein stability; decrease of EGFP signal, % at 10 µM; AID 1984; F442A p/CIP-EGFP cells, EGFP fluorescence, 16 h; 290,000 compounds, 0.01% hits; Q05BA5;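 active = EGFP signal decrease of at least 30% at 10 µM or well 3 SD below plate mean, unless failing retest; inactive = the rest, including hits failing retest or dose response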
T cell HTS: T cell immune modulation candidate; 2C CD8+ T cell-vesicle binding, flow cytometry; stronger effect = lower value; response (vesicle binding), % at 7 µM; 330,000 compounds, 0.068% hits;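 active = response, share of CD8 T cells binding vesicles, and their 90th percentile fluorescence all below set limits, cut at about 80% in these data, passing the limit was not always enough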;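 also: values below 100% mean blocked vesicle binding to the CD8+ T cells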
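Read-out – percent CD8+ FL2 mean versus row control · System – murine 2C transgenic CD8+ T lymphocytes · Times – 1.5 h cell–vesicle binding at 37 °C, then 20 min icy labelling · Control set – naked vesicles low, QL9 vesicles with vehicle high · Detection – cytometric PE anti-B7-1 and Alexa647 anti-CD8 signals after 1% paraformaldehyde fixation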
DSG3 Ab inh: human desmoglein-3 autoantibody binding inhibition; binding (percent of control), % at 10 µM; P32926; 310,000 compounds, 0.48% hits; AID 588358; DSG3-coupled beads, scFv-anti-DSG3-GFP binding, flow cytometry; stronger effect = lower value;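 active = binding more than 3 SD below its plate's average and above zero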;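 also: hits lower antibody fragment binding to DSG3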
GPR7 antag: blocks human GPR7 receptor signaling | P48145 | GPR7-expressing cells, fluorescence antagonist assay | inhibition, % at 4.4 µM | 290,000 compounds, 1.1% hits; in the data active = inhibition above about 16%, passing the limit was not always enough;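 also: cells stimulated with the agonist NPW; 0% = agonist with vehicle and 100% = vehicle without agonist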
CHT inh: human CHT choline transport inhibition | Q9GZV3 | CHT-expressing cells, membrane potential dye, choline response; stronger effect = lower value | B-score at 10 µM | 310,000 compounds, 0.86% hits;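 active = B-score over 3 SD under the library average, and starting fluorescence ratio not unusually high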;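 also: choline stimulus applied at its EC90 after an EC20 pre-addition; B-score computed on integrated fluorescence ratio after choline addition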
Target sequence (Q9GZV3 whole entry, looked up): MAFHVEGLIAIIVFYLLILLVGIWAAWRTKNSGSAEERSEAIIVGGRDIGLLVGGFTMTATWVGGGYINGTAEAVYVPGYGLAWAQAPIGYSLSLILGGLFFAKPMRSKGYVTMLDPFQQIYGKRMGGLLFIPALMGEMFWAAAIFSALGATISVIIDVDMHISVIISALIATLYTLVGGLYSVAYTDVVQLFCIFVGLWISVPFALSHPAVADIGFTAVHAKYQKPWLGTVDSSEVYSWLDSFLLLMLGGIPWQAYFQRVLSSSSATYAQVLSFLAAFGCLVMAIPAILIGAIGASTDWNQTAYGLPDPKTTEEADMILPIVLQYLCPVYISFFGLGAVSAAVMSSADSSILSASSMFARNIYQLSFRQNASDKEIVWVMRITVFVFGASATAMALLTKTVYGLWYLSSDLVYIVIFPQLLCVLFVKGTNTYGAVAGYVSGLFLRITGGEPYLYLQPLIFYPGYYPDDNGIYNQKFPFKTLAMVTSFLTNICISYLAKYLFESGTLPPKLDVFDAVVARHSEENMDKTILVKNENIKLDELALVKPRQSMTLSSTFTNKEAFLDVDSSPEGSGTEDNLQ
CHT PAM: allosteric activators of human choline transporter CHT. Q9GZV3. CHT-expressing cells, membrane potential dye, choline EC20; stronger effect = higher value; LV-AA mutant CHT in HEK293 cells. 310,000 compounds, 0.49% hits. B-score at 10 µM;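 active = initial fluorescence not abnormally high and integrated response B-score, plate-corrected, over 3 SD above library mean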
GPR7 antag cf: human GPR7 antagonism, confirmation assay | GPR7-expressing cells, calcium fluorescence antagonist mode | shares compounds with GPR7 antag | inhibition, % at 4.4 µM | 2,400 compounds, 52% hits; in the data active = inhibition above about 24%;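 also: stimulated with the GPR7 agonist NPW; 0% = agonist plus vehicle and 100% = vehicle alone without agonist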
MCHR1 antag: counter-screen for GPR7 antagonists: antagonists of human MCHR1; shares compounds with GPR7 antag; MCHR1-expressing cells, fluorescence antagonist assay; inhibition, % at 4.4 µM; 2,400 compounds, 62% hits; in the data active = inhibition above about 22%;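 also: 0% = vehicle with agonist and 100% = vehicle without agonist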
* hit, by the source's call; i = inactive; nt = not tested or not shown.

SMILES	pCIP destab	T cell HTS	DSG3 Ab inh	GPR7 antag	CHT inh	CHT PAM	GPR7 antag cf	MCHR1 antag
NC(=O)CN1CCOCCOCCN(CC(N)=O)CCOCCOCC1	9.5	316.1	83.0	61.3*	i	i	-17.1	-7.8
CCCC(=O)Nc1sc2c(c1C#N)CCCC2	-7.1	426.1	101.7	-0.6	i	i	nt	nt
O=Cc1c(NCc2ccc(F)cc2)c2ccccc2[nH]c1=O	0.0	230.5	102.9	-8.5	i	i	nt	nt
Cc1ccccc1N(CC(=O)NC1CCCCC1)C(=O)CCCC(=O)Nc1ccccn1	-0.4	275.9	111.3	38.2*	i	i	33.3*	17.9
COc1ccc(OC)c2sc(N(CCN(C)C)C(=O)/C=C/c3cccs3)nc12	-6.3	355.9	109.4	31.3*	i	i	13.3	19.4
O=C1CCC(C(=O)N(Cc2ccco2)C2(C(=O)NC3CCCC3)CCCCC2)N1 (centres undefined)	-11.8	221.0	nt	28.3*	i	i	21.6	17.1
O=C(Nc1ccncc1)C1CC(=O)N(Cc2ccccc2)C1 (centres undefined)	nt	nt	102.5	nt	nt	nt	nt	nt
CN(C)CCNC(=O)c1ccc(Sc2ccc(Br)cc2)c([N+](=O)[O-])c1	-4.3	192.9	102.4	23.2*	i	i	36.7*	42.3*
CSc1ncnc2c1ncn2CCCNCCCc1ccccc1	nt	nt	106.1	nt	nt	nt	nt	nt
N#CC(=C1NC(=O)c2ccccc21)c1nc2ccccc2n1CCO	nt	nt	101.6	nt	nt	nt	nt	nt
C=C(C)C(=O)Nc1ccc2nn(-c3ccccc3O)nc2c1	nt	nt	100.3	nt	nt	nt	nt	nt
COc1cc(C(=O)NCc2nnc(SCC(=O)N3CCc4ccccc43)o2)cc(OC)c1OC	-1.0	277.8	92.0	29.7*	i	i	0.0	-15.3
O/N=C(\Cn1ccnc1)c1ccccc1	nt	nt	127.3	nt	nt	nt	nt	nt
Cc1ccc2c(c1)N(CC(=O)OC(CC(C)C)C(=O)NC1CCCC1)C(=O)CO2 (centres undefined)	-11.1	225.2	99.7	28.6*	i	i	30.4*	33.0*
CCOc1ccc(C(=O)Nc2cccc3ncccc23)cc1Br	-4.5	459.4	nt	25.6*	i	i	2.9	9.2
CN(C)c1ccc(C(C(=O)NCC2CCCO2)N(Cc2ccccc2)C(=O)c2snc(C(N)=O)c2N)cc1 (centres undefined)	-2.3	422.1	nt	-6.7	i	i	nt	nt
COc1ccc(CN(C)C(=O)c2ccc(NS(=O)(=O)c3ccc(F)cc3)cc2)c(OC)c1	14.4	341.1	104.4	22.3*	i	i	9.8	1.6
CCc1ccc(CN(Cc2cccnc2)C(=O)/C=C/c2ccc(OC)cc2)cc1	-7.9	293.7	303.9	39.4*	i	i	31.8*	48.7*
COc1ccccc1S(=O)(=O)N(C)C[C@H]1OCc2cnnn2CCCC(=O)N([C@@H](C)CO)C[C@@H]1C	nt	nt	106.0	nt	nt	nt	nt	nt
CCC1(C)N([O-])C(C)=C(c2ccccc2)[N+]1=O (centres undefined)	2.4	493.3	102.2	28.1*	i	i	-7.4	12.3
Cc1cc2c(cc(C(=O)N3CCC(C(=O)N4CCCC4)CC3)n2Cc2c(F)cccc2Cl)o1	-8.7	i	102.9	27.0*	i	i	19.6	12.2
COc1ccc(N=C/C=C2\C=C(c3ccccc3)OC(C)(C)O2)cc1	-20.6	252.1	105.5	28.7*	i	i	-10.2	4.7
Cc1ccc(C)c(N/C(N)=N/c2nc(C)cc(C)n2)c1	-3.4	311.8	119.4	61.1*	i	i	66.2*	71.1*
COc1cc(/C=C/c2nc(-c3ccccc3O)n[nH]2)cc(OC)c1OC	0.2	253.8	99.0	21.7*	i	i	32.6*	56.7*
COc1cccc(C2c3cc4c(cc3OC(C)(N3CCCC3)C2C)OCO4)c1O (centres undefined)	nt	nt	91.3	nt	nt	nt	nt	nt
